# Screening results (PubChem)
# procasp3 activ: activators of human procaspase-3 D3A mutant, primary screen, biochemical, absorbance, PC-3 D3A mutant, single concentration; actives 0.11% (n = 330,000); activation, % at 8.5 µM; recombinant procaspase-3 D3A, Ac-DEVD-pNA absorbance 405 nm;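 active = activation above the mean of all tested compounds plus 3 SD, cut at about 21% in these data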;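 note: 0% = DMSO alone and 100% = DMSO wells spiked with extra 5 µM PC-3 D3A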
#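 Assay system – Procaspase-3 D3A mutant, all three cleavage aspartates alanine · Controls – DMSO-only low control, 5 µM PC-3 D3A high control · Schedule – 1 h compound preincubation, 2 h substrate hydrolysis at 25 °C · Signal – 405 nm absorbance of p-nitroaniline, reads at 0 and 120 min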
# Arrestin-AP2 inh: inhibitors of beta-arrestin/AP2 binding, primary screen, biochemical, GPCR trafficking, flow cytometry | beta-arrestin 1 C-terminal peptide binding to AP2 beta2-adaptin appendage (human) | FITC-arrestin peptide / GST-AP2 beads; AP2 beta2 appendage carries R879A mutation | inhibition, % at 10 µM | actives 0.31% (n = 340,000);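 active = inhibition above a set limit, near 3 SD of compounds lacking own fluorescence, cut at about 54% in these data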;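 note: plate controls were DMSO wells for no effect and 5 µM unlabelled arrestin peptide for full effect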
#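 System: GST-tagged AP2 beta2-adaptin appendage (R879A) on 4 µm glutathione beads / Reagent: FITC-arrestin peptide, 50 nM / Detection: HyperCyt-sampled flow cytometry, FL1 channel, ex 488/em 535 nm / Timing: 12 min plus 1 h, RT / Buffer or medium: PBS plus Tween 20 (0.05%) and BSA (0.1%)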
# PLC-beta3 inh: human PLC-beta3 inhibitors, primary screen, biochemical, fluorescence; 1-phosphatidylinositol 4,5-bisphosphate phosphodiesterase beta-3 (Homo sapiens), Q01970; Purified PLC-beta3, fluorogenic substrate; inhibition, % at 12.2 µM; actives 0.18% (n = 370,000); in the data active = inhibition above about 11%;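 note: 0% = median of compound wells on plate and 100% = full blocker control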
# PLCg1 inh: PLC-gamma1 enzyme inhibitors, primary screen, biochemical, fluorescence, purified enzyme | inhibition, % at 12.2 µM | AID 720700, 2013 | fluorogenic substrate | actives 0.84% (n = 370,000) | 1-phosphatidylinositol 4,5-bisphosphate phosphodiesterase gamma-1 (Homo sapiens), P19174; in the data active = inhibition above about 9.5%
# Target sequence (P19174 whole entry, looked up): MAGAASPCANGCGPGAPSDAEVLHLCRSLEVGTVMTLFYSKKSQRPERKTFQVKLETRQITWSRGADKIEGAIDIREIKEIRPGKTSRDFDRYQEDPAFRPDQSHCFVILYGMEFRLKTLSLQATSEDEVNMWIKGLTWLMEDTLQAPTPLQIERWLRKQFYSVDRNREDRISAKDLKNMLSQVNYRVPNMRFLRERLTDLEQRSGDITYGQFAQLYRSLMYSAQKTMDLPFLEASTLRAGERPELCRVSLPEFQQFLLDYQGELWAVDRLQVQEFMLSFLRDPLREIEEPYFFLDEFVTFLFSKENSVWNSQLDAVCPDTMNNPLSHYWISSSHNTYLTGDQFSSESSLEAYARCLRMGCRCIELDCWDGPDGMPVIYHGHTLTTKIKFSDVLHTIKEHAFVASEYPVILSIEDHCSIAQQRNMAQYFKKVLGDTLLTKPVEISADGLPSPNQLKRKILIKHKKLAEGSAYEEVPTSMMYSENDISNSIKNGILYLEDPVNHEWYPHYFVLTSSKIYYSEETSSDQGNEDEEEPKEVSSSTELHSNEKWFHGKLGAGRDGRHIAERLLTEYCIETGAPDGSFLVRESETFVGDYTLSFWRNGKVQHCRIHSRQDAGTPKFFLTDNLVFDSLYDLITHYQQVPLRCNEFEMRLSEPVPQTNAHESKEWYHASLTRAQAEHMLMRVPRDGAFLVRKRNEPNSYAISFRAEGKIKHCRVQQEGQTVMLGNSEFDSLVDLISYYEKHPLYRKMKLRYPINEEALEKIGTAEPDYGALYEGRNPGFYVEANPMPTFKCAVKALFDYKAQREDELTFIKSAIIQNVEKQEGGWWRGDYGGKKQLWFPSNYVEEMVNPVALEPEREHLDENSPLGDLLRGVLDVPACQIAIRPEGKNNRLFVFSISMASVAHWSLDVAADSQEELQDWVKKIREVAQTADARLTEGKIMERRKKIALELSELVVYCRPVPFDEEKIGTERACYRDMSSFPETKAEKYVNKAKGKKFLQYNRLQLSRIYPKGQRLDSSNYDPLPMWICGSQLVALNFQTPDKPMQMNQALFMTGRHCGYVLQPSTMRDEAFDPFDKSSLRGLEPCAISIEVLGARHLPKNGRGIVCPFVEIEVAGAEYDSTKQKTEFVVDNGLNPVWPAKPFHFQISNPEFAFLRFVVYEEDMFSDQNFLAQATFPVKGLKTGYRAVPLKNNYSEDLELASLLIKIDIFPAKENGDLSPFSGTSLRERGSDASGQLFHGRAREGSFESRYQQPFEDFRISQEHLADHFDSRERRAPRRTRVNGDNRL
# procasp7 counter: procaspase-7 activators, primary screen, counter-screen for procaspase-3 activator project, biochemical, absorbance, HTS, human; recombinant procaspase-7, Ac-DEVD-pNA absorbance 405 nm; D23A/D198A/D206A triple mutant, cannot self-cleave; scale: DMSO 0, 5 µM enzyme 100; activation, % at 8.5 µM; actives 0.093% (n = 330,000); AID 463210, 2010;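 active = percent activation above the screen-wide mean plus 3 SD, cut at about 25% in these data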
#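 System: Procaspase-7 triple mutant (PC-7 D3A); measure: % activation from two-timepoint absorbance difference, scaled to controls; times: 1 h compound preincubation, 2 h substrate cleavage, 25 °C; also added: Ac-DEVD-pNA substrate, 400 µM as added; measured by: Epi-absorbance of released pNA at 405 nm, two timepoints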
# HGIII-sPLA2 inh: human group III sPLA2 inhibitors, primary screen, biochemical, QFRET, BODIPY PC-A2 liposome substrate; inhibition, % at 12.2 µM; actives 0.56% (n = 370,000); AID 743126, 2013; QFRET BODIPY PC-A2 liposome hydrolysis, fluorescence;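 active = inhibition above mean plus 3 SD of compounds lying within the high and low control bounds, cut at about 19% in these data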;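 note: 0% = median of test compound wells and 100% = no enzyme DMSO wells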
# hGIII sPLA2 conf: human group III sPLA2 inhibitors, confirmation, biochemical, QFRET, triplicate | actives 34% (n = 2,000) | recombinant hGIII-sPLA2, BODIPY PC-A2 QFRET fluorescence | inhibition, % at 12.2 µM | shares compounds with HGIII-sPLA2 inh;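 active = mean inhibition across triplicates above the hit cutoff set in the earlier primary screen, cut at about 19% in these data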;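 note: 0% = enzyme with DMSO and 100% = DMSO wells lacking enzyme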
# 535nm interf: 535nm fluorescence optical interference, confirmation, artefact control for HGIII-sPLA2 inhibitor project, biochemical, QFRET; shares compounds with HGIII-sPLA2 inh; BODIPY FL product fluorescence interference; inhibition, % at 12.2 µM; actives 8.5% (n = 2,000);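 active = average inhibition above the solvent-only control mean plus 3 SD, cut at about 6% in these data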;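 note: 0% = DMSO with substrate plus product and 100% = DMSO with substrate alone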
# 535nm interf DR: 535nm fluorescence optical interference, dose response, artefact control for HGIII-sPLA2 inhibitor project, biochemical, QFRET; shares compounds with HGIII-sPLA2 inh; BODIPY FL product fluorescence interference, cell-free; IC50, µM; 240 tested, under 10 active;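 active = IC50 at or below 10 µM; inactive = IC50 above 10 µM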
# * marks the source's active call; other numbers are inactive results; · = not tested or not shown. An excerpt weighted towards active compounds, which were near 1.9% of everything screened.
SMILES,procasp3 activ,Arrestin-AP2 inh,PLC-beta3 inh,PLCg1 inh,procasp7 counter,HGIII-sPLA2 inh,hGIII sPLA2 conf,535nm interf,others
Cc1nc2ccccn2c1C(O)(c1ccccc1)c1ccccc1,·,·,-1,0,·,-1,·,·,
O=C(NCCCN1CCOCC1)c1cccc(NS(=O)(=O)c2ccc(Br)cc2)c1,6,3,-13,-1,0,-3,·,·,
Nc1[nH]c(C(=O)c2ccccc2)c(-c2ccc(Cl)cc2Cl)c1C(=O)c1cccs1,·,·,-9,-6,·,5,·,·,
CCOc1ccccc1/C=N/n1c(COc2ccccc2)n[nH]c1=S,-2,18,-2,7,-17,23*,19*,6.9*,
CCN(CC)c1nc(C)nc2c1nnn2Cc1ccccc1,·,·,1,-2,·,5,·,·,
O=c1[nH]c(-c2ccccc2)ncc1OCc1ccccc1,·,-2,0,2,·,2,·,·,
O=C(CNc1ccc(F)cc1)c1ccccc1,11,19,2,-2,2,-2,·,·,
C[C@H]1CCC[C@]2(O[C@H](CCO)C[C@@H](O)[C@@H]2O)O1,12,10,4,2,-3,2,·,·,
O=C(N1CCOCC1)C12CC3CC(C1)CC(n1cnc(Cl)n1)(C3)C2,9,19,-4,-1,-1,21*,1,-3,
COCCOC(=O)C1=C(C)NC(=S)NC1/C=C/c1ccccc1 (stereo not given),-1,-5,-1,-3,1,22*,14,-9,
CCCCC(=O)Nc1ccc(C(=O)NNC(=S)NC(=O)c2ccccc2[N+](=O)[O-])cc1,5,8,-5,2,0,23*,21*,-4,
CCOc1ccc(C2CC(c3ccc(CC)cc3)Nc3nc(N)nn32)cc1 (stereo not given),2,-5,-3,4,-6,22*,0,-15,
CC(C)C(N)c1csc(Nc2nncc3ccccc23)n1 (stereo not given),·,·,-73,-56,·,20*,6,-16,
COc1ccc(C2NCCc3c2[nH]c2ccccc32)cc1CSc1nc2ccccc2s1 (stereo not given),-3,28,-55,-50,0,20*,-2,-4,
COc1cc([N+](=O)[O-])ccc1N,-7,2,1,5,10,28*,2,-4,
O=C1c2ccccc2C(=O)N1CCSc1n[nH]c(=S)s1,-10,4,4,2,-21,20*,25*,5,
Cc1cccc(-n2cnc(C(=O)NNC(=S)Nc3ccc(Cl)cc3)c2)n1,-3,0,-3,-4,-26,34*,59*,7.9*,
CSCCC(NS(=O)(=O)c1ccccc1F)C(=O)NCC(c1ccc(F)cc1)N1CCOCC1 (stereo not given),-3,-2,-3,3,-2,0,·,·,
Cc1cnc(CNC(=O)c2csc(COCCO)n2)cn1,·,·,0,3,·,3,·,·,
CCCCCCc1cc2cc(C(N)=O)c(=N)oc2cc1O,1,·,·,·,2,·,·,·,
CCN1CCN(C(c2ccccc2)c2nnnn2C(C)(C)C)CC1 (stereo not given),·,·,0,1,·,0,·,·,
C[C@H]1[C@@H](NC(=O)C2CCOC2)CC[C@@]23CCCN2C(=O)CCC[C@@H]13 (stereo not given in full),·,·,3,3,·,1,·,·,
CN1CCN(S(=O)(=O)c2cccc([N+](=O)[O-])c2)CC1,1,4,·,·,-1,·,·,·,
C=CCn1c(=S)[nH]c2ccc(Br)cc2c1=O,-4,-2,2,1,-1,20*,21*,2,
CCOC(=O)N1CCN(C(=O)C2CC(=O)N(c3ccc(C)cc3)C2)CC1 (stereo not given),3,8,-3,3,8,10,·,·,
SMILES,procasp3 activ,Arrestin-AP2 inh,PLC-beta3 inh,PLCg1 inh,procasp7 counter,HGIII-sPLA2 inh,hGIII sPLA2 conf,535nm interf,others
CCCCCC1CCC(c2n[nH]c(=S)n2C)CC1 (stereo not given),-6,-5,-1,-2,-7,20*,26*,-1,
COc1ccccc1NC(=S)NNC(=O)c1nn(C)c(C)c1Br,-4,0,-6,0,-16,44*,29*,6,535nm interf DR=>122
CCOC(=O)CNC(=O)c1cc(-c2ccccn2)nc2c(C)c(Cl)ccc12,-3,-23,-3,0,-1,0,·,·,
Cc1cccc(Cl)c1NC(=O)NCCCN1CCCCC1C (stereo not given),·,·,-1,-1,·,7,·,·,
COc1ccccc1Cc1c(-c2ccco2)nc2cc(C)c(Br)c(C)n12,·,·,-25,-16,·,16,·,·,
Cc1nn(C)c(-c2n[nH]c(=S)n2Cc2ccco2)c1Cl,-10,23,-4,-5,-19,20*,22*,-1,
CC(=O)CC[C@@H]1CC[C@]2(CCCN(C(=O)c3ccccc3)C2)O1,·,·,4,1,·,0,·,·,
NS(=O)(=O)c1cccc(NC(=O)CSc2nnc(C3CC3)n2-c2ccccc2)c1,-16,0,6,0,-6,1,·,·,
COc1ccccc1C(=O)NC1CCCCN(Cc2ccccc2C)C1=O (stereo not given),·,·,0,1,·,3,·,·,
O=C(O)C(C/C(=N/O)c1ccc(Br)cc1)P(=O)(c1ccccc1)c1ccccc1 (stereo not given),0,0,-5,3,-6,21*,2,-7,
CCOc1cc(/C=N/Nc2nnc(C)n2N)ccc1OC(C)=O,·,1,0,8,·,2,·,·,
